The values that follow come from publication PMC3902942 (Nucleic Acids Research, 2013).

Experiment [1] deals with λB site DNA hairpin duplex. The experiment in a line: Biosensor-SPR direct binding of compounds to immobilized λB site DNA hairpin. To be noted: read-out: KD for the λB site.
Experiment [2] relates to PU.1-λB complex (PU.1 ETS domain on immobilized λB site hairpin). The experiment in a line: Biosensor-SPR PU.1-DNA complex inhibition. Type of experiment: binding, murine. Put shortly:
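Murine PU.1 ETS domain (residues 167–272), expressed in E. coli, on a Biacore T200 biosensor. 5′-Biotinylated λB-site hairpin DNA immobilised on CM4 chips. Protein injected at constant 100 nM to saturate DNA sites, with graded compound concentrations added to the protein solution. Loss of protein signal plotted against compound concentration. Transition midpoint taken as IC50.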

Usually Kd stands for a measure of binding affinity in units of concentration. As to `N=C(N)c1ccc(-c2ccc(-c3ccc(C(=N)N)cc3)o2)cc1` [DB75, furamidine], the Kd in experiment [1] worked out at 530 nM. Further, the “Inhibition of PU.1 binding (in words)” value in experiment [2] is on record as “does not inhibit PU.1 binding”. As usually defined, the IC50 is the point on the concentration scale where inhibition reaches its midpoint. With `N=C(N)c1ccc(-c2ccc(-c3ccc(C(=N)N)cc3)[se]2)cc1` [DB1213], the IC50 in experiment [2] (read-out: IC50 of PU.1 binding inhibition) was about 1500 nM.
